The test system of assay [1] is DC3F/AD. Kind of assay: Increase in adriamycin uptake in modulator-treated cells relative to untreated cells at a concentration of 10 uM. The assay is classed as functional, Cricetulus griseus. Summed up: (§1)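 DC-3F/AD or KB-A1 cells (5 × 10⁶/mL) were incubated at 37 °C for 5 h with 50 μM adriamycin plus modulator (2.5–10 μM range). ADR fluorescence of 10 000 cells was read by flow cytometry at 4 °C with 488 nm argon-laser excitation. The value is the increase in mean fluorescence of treated cells over untreated cells.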

Assay [2] relates to DC3F/AD. Briefly: Increase in adriamycin uptake in modulator-treated cells relative to untreated cells at a concentration of 5 uM. The assay is classed as functional, Cricetulus griseus. Summed up:
as §1

In assay [3] the test system is DC3F/AD. Kind of assay: Percent of cell viability remaining after incubating the cells with the modulator alone a concentration of 5 uM. The assay is classed as functional, Cricetulus griseus. The essentials:
(§2)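 Cells were grown with modulator alone for 4 days under the same conditions as the chemosensitivity assay, and read by MTT. Viability = (absorbance with modulator/absorbance of control cells) × 100. "tox" marks viability below 25%.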

In assay [4] the test system is DC3F/AD. Kind of assay: Percent of cell viability remaining after incubating with a 10 uM concentration. The assay is classed as functional, Cricetulus griseus. The essentials: as §2
Assay [5] relates to DC3F/AD. Kind of assay: In vitro activity in DC-3F/AD cell line(Ratio of IC50(actinomycin D alone) / IC50(actinomycin D + modulator) at a concentration of 5 uM.
Assay [6] deals with DC3F/AD. Briefly: In vitro activity in DC-3F/AD cell line Ratio of IC50(actinomycin D alone) / IC50(actinomycin D + modulator) at a concentration of 10 uM.
Assay [7] concerns KB. Kind of assay: Percent of cell viability remaining after incubating the cells with the modulator alone. The assay is classed as functional, Homo sapiens. Details: concentration or dose not given beside the values. Summed up:
as §2

Assay [8] relates to KB. Briefly: Increase in adriamycin uptake in modulator-treated cells relative to untreated KB-A1 cells at a concentration of 5 uM. The assay is classed as functional, Homo sapiens. Summed up: as §1
Assay [9] concerns KB. Kind of assay: In vitro activity in KB-A1 cell line activity expressed as fold reversion (Ratio of IC50(adriamycin alone) / IC50(adriamycin + modulator) at a concentration of 5 uM. The assay is classed as functional, Homo sapiens. Summed up: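 Human epidermoid KB-A1 cells (Pgp-overexpressing) were grown in RPMI 1640 with 10% FCS and 10 mM HEPES (pH 7.4). They were exposed for 4 days to adriamycin (nine graded concentrations, in triplicate) with or without 5 μM modulator. IC50 was read by the MTT assay. Fold reversion = IC50(ADR alone)/IC50(ADR + modulator).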

A value given as a limit tells only on which side of the number the result lay.

The values that follow come from ChEMBL document CHEMBL1126298, “New triazine derivatives as potent modulators of multidrug resistance” (1992).

Consider `C=CCNc1nc(NCC=C)nc(N2CCC(N(C)CC(c3ccccc3)c3ccccc3)CC2)n1`, for which the figures for the Increase in assay [1] and in assay [2] were 27.9 and 20.6, respectively. Further, the Viability in assay [3] is given as 88%; in [4], 85%. Besides, the values for the Fold reversion in assay [5] and in assay [6] were 354 and 1418, respectively.
In the case of `C=CCNc1nc(NCC=C)nc(N2CCC(NC3c4ccccc4CCc4ccccc43)CC2)n1`, the Increase in [1] is recorded as 39.7; in [2] it was 34.3; in [8], 34.2. Moreover, the Viability is recorded as 99% in assay [3], 74% in assay [7] and 91% in assay [4]. In addition, the Fold reversion is 91 in assay [9], 755 in assay [5] and 1626 in [6].
`C=CCNc1nc(N)nc(N2CCC(NCC3c4ccccc4CCc4ccccc43)CC2)n1`: the Increase is on record as 11 in assay [1], 6.7 in assay [2] and 16.3 in [8]. Moreover, the Viability in [3] worked out at 92%; in [7], 122%. In addition, the Fold reversion in assay [9] is 89; in [5], 421.
Regarding `C=CCNc1nc(NCC=C)nc(NCC(O)CN2CCC(NCC3c4ccccc4CCc4ccccc43)CC2)n1` (configuration not stated), the Increase in [1] amounted to 12.6; in [2], 10.5; in assay [8], 5.5. The Viability in assay [3] was found to be 98%. Moreover, the Fold reversion in assay [9] is listed as less than 25; in assay [5], 1.
`C=CCNc1nc(NCC=C)nc(NCC2CCN(CC3c4ccccc4CCc4ccccc43)CC2)n1`: the Increase was found to be 21 in assay [1], 19.3 in assay [2] and 9.8 in assay [8]. The Viability is listed as 57% in assay [3] and 53% in [7]. Also, the values for the Fold reversion in assay [9], in [5] and in assay [6] were 12, 353 and less than 25, respectively.
For the compound `C=CCNc1nc(NCC=C)nc(N2CCN(CCC(c3ccccc3)c3ccccc3)CC2)n1`, the results for the Increase in [1] and in [2] were 1.2 and 0, respectively. Further, the Viability in [3] stood at 72%; in assay [4], 64%. Also, the Fold reversion in assay [5] turned out to be 42; in assay [6], 598.
`C=CCNc1nc(NCC=C)nc(N2CCC(NC(c3ccc(F)cc3)c3ccc(F)cc3)CC2)n1`: the results for the Increase in assay [1] and in assay [2] were 25.1 and 16, respectively. Moreover, the Viability in [3] was 76%; in assay [4], 56%. Moreover, the results for the Fold reversion in [5] and in assay [6] were 388 and 1212, respectively.
Regarding `C=CCNc1nc(NCC=C)nc(N2CCC(NCCC(c3ccc(OC)c(OC)c3)c3ccc(OC)c(OC)c3)CC2)n1`, the figures for the Increase in [1] and in [2] were 2.9 and 1.6, respectively. Further, the Viability is reported as 115% in assay [3], 100% in assay [7] and 114% in [4]. In addition, the Fold reversion in [9] is reported as 6; in assay [5], 12; in assay [6], 12.
Consider `C=CCNc1nc(NCC=C)nc(N2CCC(NCC(c3ccc(F)cc3)C3CCCCC3)CC2)n1` (configuration not stated), for which the Increase is listed as 34.6 in [1], 30.1 in assay [2] and 48.1 in [8]. Further, the figures for the Viability in assay [3] and in assay [7] were 85% and 71%, respectively. Further, the Fold reversion in assay [9] is reported as 142; in assay [5], 1009; in assay [6], less than 25.
As for `C=CCNc1nc(NCC=C)nc(N2CCC(SCCC(c3ccccc3)c3ccccc3)CC2)n1`, the values for the Increase in assay [1] and in [2] were 19.7 and 8, respectively. The Viability in assay [3] stood at 85%; in assay [4], 79%. Also, the Fold reversion in assay [5] was 41; in assay [6] it was 248.
As to `C=CCNc1nc(NCC=C)nc(N2CCC(OC(c3ccc(F)cc3)c3ccc(F)cc3)CC2)n1.Cl`, the results for the Increase in assay [1] and in [2] were 16.1 and 11.4, respectively. For the same compound, the Viability is 70% in [3] and 56% in assay [4]. In addition, the results for the Fold reversion in assay [5] and in assay [6] were 290 and 969, respectively.
With `C=CCNc1nc(NCC=C)nc(NCC(O)CN2CCC(NC3c4ccccc4CCc4ccccc43)CC2)n1` (configuration not stated), the values for the Increase in assay [1], in assay [2] and in [8] were 12.9, 10.4 and 13, respectively. The compound further gave a Viability in [3] of 77%. Moreover, the Fold reversion in assay [9] is less than 25; in assay [5] it was 2.
Turning to `C=CCNc1nc(NCC=C)nc(NCCN2CCC(NCC3c4ccccc4CCc4ccccc43)CC2)n1`, the Increase in [1] is 12.4; in assay [2], 13.7; in assay [8] it was 20.9. This compound also came in with a Viability in assay [3] of 41%. The Fold reversion in assay [9] is reported as less than 25; in [5], 120; in assay [6], less than 25.
`C=CCNc1nc(NCC=C)nc(N2CCC(NCC3c4ccccc4CCc4cc(OC)ccc43)CC2)n1` (configuration not stated): the Increase in [2] is reported as 30.8; in assay [8] it was 72.6. The Viability was 73% in assay [3] and 83% in [7]. Moreover, the results for the Fold reversion in [9], in assay [5] and in assay [6] were 264, 1913 and less than 25, respectively.
`C=CCNc1nc(NCC=C)nc(N2CCN(NC(=O)C3c4ccccc4CCc4ccccc43)CC2)n1`: the figures for the Increase in [1] and in assay [2] were 24.8 and 9.5, respectively. In addition, the Viability in assay [3] stood at 86%; in [4], 67%. For the same compound, the Fold reversion turned out to be 138 in assay [5] and 2174 in [6].
For `C=CCNc1nc(NCC=C)nc(N2CCC(NCC(c3ccccc3)c3ccccc3)CC2)n1`, the Increase is on record as 34.7 in assay [1] and 31.3 in [2]. For the same compound, the results for the Viability in assay [3] and in assay [4] were 90% and 77%, respectively. The figures for the Fold reversion in [5] and in [6] were 753 and 1540, respectively.
Regarding `C=CCNc1nc(NCC=C)nc(N2CCC(N(CC)C(c3ccc(F)cc3)c3ccc(F)cc3)CC2)n1`, the Increase in assay [1] is given as 44.7; in [2] it was 42.7. The Viability in [3] was found to be 75%; in assay [4], 53%. Besides, the Fold reversion in [5] came to 1008; in assay [6], 1838.
On to `C=CCNc1nc(NCC=C)nc(NCC2CCN(C3c4ccccc4CCc4ccccc43)CC2)n1`, for which the Increase was found to be 17.4 in assay [1], 10.1 in [2] and 1.9 in [8]. Also, the Viability in assay [3] was determined as 71%; in assay [7], 97%; in [4], 49%. The Fold reversion is recorded as 10 in [9], 10 in [5] and 46 in assay [6].
In the case of `C=CCNc1nc(NCC=C)nc(NC2CCN(C(c3ccc(F)cc3)c3ccc(F)cc3)CC2)n1`, the Viability worked out at 38% in [3] and 40% in assay [7]. Besides, the Fold reversion in assay [9] was 22; in assay [5], 1654; in assay [6], less than 25.
In the case of `C=CCNc1nc(NCC=C)nc(NCCN2CCC(NC3c4ccccc4CCc4ccccc43)CC2)n1`, the Increase in assay [1] was found to be 18.3; in [2] it was 10.4; in assay [8] it was 14.5. In addition, the Viability in assay [3] was found to be 38%. Also, the Fold reversion in [9] is less than 25; in assay [5], 64; in assay [6] it was less than 25.
In the case of `C=CCNc1nc(NCC=C)nc(N2CCC(NCC(c3cc(OC)cc(OC)c3)c3ccccc3C)CC2)n1` (configuration not stated), the Increase was found to be 26.5 in assay [1], 24.7 in assay [2] and 41.4 in assay [8]. The Viability was 80% in [3] and 91% in [7]. Also, the Fold reversion in assay [9] is reported as 111; in [5] it was 1224; in assay [6], less than 25.
On to `C=CCNc1nc(NCC=C)nc(N2CCC(NCC(c3c(C)cccc3C)c3c(C)cccc3C)CC2)n1`, for which the Increase in assay [1] came to 35.5; in [2], 28.9. Besides, the Viability in assay [3] is listed as 100%; in assay [4] it was 84%. Also, the Fold reversion in [5] is listed as 93; in assay [6] it was 374.
As for `C=CCNc1nc(NCC=C)nc(N2CCC(NCC34CCC(c5ccccc53)c3ccccc34)CC2)n1`, the Increase was found to be 30.7 in [1], 20.2 in assay [2] and 22.2 in [8]. Further, the Viability in [3] was determined as 90%; in [4], 87%. For the same compound, the Fold reversion in assay [9] was less than 25; in assay [5], 96; in [6], 422.
